Screens: PubChem BioAssay, several laboratories
HMGR II inh – inhibitors of class II HMG-CoA reductase from Enterococcus faecalis; purified E. faecalis HMGR, NADPH absorbance 340 nm kinetic; inhibition, % at 10 µM; 0.41% of 190,000 active; AID 1066;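 active = inhibition above a set limit, the median over all tested compounds plus 3 SD, cut at about 9.5% in these data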;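 also: enzyme runs in reverse so mevalonate oxidation gives rising NADPH absorbance; 0% = complete reaction with DMSO and 100% = background rate lacking mevalonate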
Yeast life ext – yeast lifespan extension. S. cerevisiae growth with nicotinamide, OD615; deaD strain in restrictive glucose medium. inhibition of the nicotinamide effect, % at 10 µM. 0.68% of 130,000 active. AID 775;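 active = inhibition above a set limit, placed 3 SD over the median of all compounds, cut at about 26% in these data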;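 also: 0% = nicotinamide-treated wells and 100% = cells grown without nicotinamide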
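Test system – modified budding yeast, DeaD strain · Compound – single dose 10 µM compound, 0.25% DMSO · Times – culture preincubation 4 h, compound exposure 48 h, both 30 °C · Detection – optical density (absorbance) at 615 nm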
b-catenin transl – modulators of beta-catenin nuclear translocation. HeLa beta-catenin nuclear translocation, immunofluorescence imaging. nuclear translocation activity, % at 5 µM. 0.3% of 190,000 active;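 active = nuclear translocation activity above 50% at 5 µM, with a well cell count of 50 or more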;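 also: per-cell ratio of nuclear to cytoplasmic median beta-catenin stain intensity; plate controls were DMSO negative control for no effect and GSK-3 inhibitor IX positive control for full effect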
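Signal – beta-catenin immunofluorescence imaging with DAPI · Test system – human HeLa cell line · Dosing – 5 µM primary single dose, 0.1% DMSO, 0.02–20 µM confirmation series · Measure – % activation, nuclear-to-cytoplasmic median beta-catenin signal ratio per cell · Incubation – 24 h compound exposure at 37°C, 5% CO2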
RAM inhibit – inhibitors of the yeast RAM network; S. cerevisiae dse1pr::URA3 reporter, 5-FOA growth OD615, 2 d; analog-sensitive cbk1-as2 kinase mutant strain; inhibition, % at 50 µM; 1.8% of 190,000 active; AID 868;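 active = inhibition above a set limit, 3 SD over mean compound inhibition, cut at about 8.4% in these data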;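 also: 0% = DMSO-only wells with no growth and 100% = 10 µM 1-NA-PP1 full growth; inhibition rescues growth on 5-FOA so higher OD means more RAM inhibition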
Yeast growth inh – reduces growth of yeast BB579 in restrictive medium; 0.51% of 140,000 active; AID 804; S. cerevisiae BB579 growth, OD615, 48 h; inhibition, % at 10 µM;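 active = inhibition above a set limit, 3 SD over the mean compound inhibition, cut at about 44% in these data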
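test system = yeast BB579 (DeaD) | buffer or medium = restrictive CSMM-D medium | doses = single compound dose of 10 µM, 0.25% DMSO final | times = 4 h preincubation and 48 h exposure at 30 °C | technique = culture absorbance at 615 nm | benchmarks = amphotericin B 10 µg/mL, positive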
MT stabilizer – stabilizes microtubules in HeLa cells | HeLa tubulin immunostaining HCS, 24 h; share of cells brighter than vehicle mean+2SD | % tubulin-high responders, % at 10 µM | 0.83% of 200,000 active | AID 2205;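 active = plate Z-score above 3 for both tubulin-high and condensed-nucleus cell shares, with cell loss under 80%, at 10 µM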;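 also: anti alpha tubulin signal scored within the nucleus-defined area of each cell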
An asterisk follows results filed as active; x = no result given. Rows were chosen to be rich in hits. Some 3.5% of all compounds tested hit in one or more screens of this group.

SMILES	HMGR II inh	Yeast life ext	b-catenin transl	RAM inhibit	Yeast growth inh	MT stabilizer
N=C(N)c1ccc(/C=C/c2ccc(C(=N)N)cc2O)cc1	x	x	0.4	x	x	x
O=c1[nH]c(-c2ccccc2Cl)nc2c1sc(=S)n2-c1ccccc1	-1.7	x	-1.2	3.1	x	3.9
COCCn1c(=N)c(C(=O)NCc2ccco2)cc2c(=O)n3cc(C)ccc3nc21	16.5*	x	-0.1	2.8	x	1.1
CN(C)/C=N/S(=O)(=O)c1ccc(Cl)c(Cl)c1	x	x	1.3	x	x	x
CNS(=O)(=O)c1ccc2nc(NC(=O)c3ccc(N4C(=O)CCC4=O)cc3)sc2c1	10.4*	x	-3.2	4.1	x	3.8
COc1ccc2nc(C)cc(SCC(=O)N/N=C/c3ccc(O)c(O)c3)c2c1	-0.3	x	-1.6	-0.5	x	4.0
Cc1ccccc1-c1nsc(SCC(=O)Nc2ccc3c(c2)OCO3)n1	-3.8	0.7	1.5	9.4*	-5.8	2.8
CSc1ccc(/C=N/N2CCN(Cc3ccccc3)CC2)cc1	-3.1	x	2.1	1.2	x	2.8
O=Nc1c2nc3ccccc3n(O)c-2c2ccccc12	-5.8	-5.7	3.9	5.8	64.3*	9.7
CCN(CC)C(=O)c1sc(NC(=O)C(Sc2ccccc2)c2ccccc2)c(C(=O)OC(C)C)c1C (stereo not drawn)	-3.6	-8.9	0.7	9.6*	-51.1	2.3
Cn1c(=O)n(CC(=O)Nc2ccccc2)c2ccccc21	-9.7	-7.2	-0.1	1.6	2.0	4.4
COCCNC(=O)C(c1ccc(C)o1)N(Cc1ccc(OC)cc1)C(=O)Cn1nnc2ccccc21 (stereo not drawn)	-1.7	-0.4	-2.0	10.5*	-48.4	2.5
c1ccc(C[n+]2c(-c3ccccc3)csc2Nc2ccccc2)cc1	-10.8	7.0	0.5	3.9	-16.3	1.2
Cc1cccc(N2CCN(C(=O)N3CCCCC3)CC2)c1C	4.0	x	2.5	0.1	x	3.4
O=CN(/C=C1\Sc2ccccc2C1=O)Cc1ccccc1	-1.9	48.0*	-2.0	0.0	-25.9	1.4
COc1ccccc1OCCCc1c(C)n[nH]c1C	-6.2	-30.1	0.4	-0.9	99.6*	1.9
Cc1ccc(N=Nc2c(N)[nH]n3c(=O)c4c(nc23)CCCC4)cc1	-3.3	-13.9	1.7	0.3	-15.3	24.3*
C=CCn1c(=O)c2c3c(sc2n2c(Nc4ccc(C(=O)OCC)cc4)nnc12)CCCC3	-4.1	4.7	0.4	8.5*	-84.0	1.5
O=C1NCC2=C1C(c1ccc(Br)cc1)Nc1ccccc1N2 (stereo not drawn)	0.7	91.9*	x	-0.3	-48.3	3.7
O=C(CNC(=S)N(Cc1ccccc1)Cc1cccs1)NCc1ccc(F)cc1	-7.2	x	2.5	8.8*	x	2.2
CCOC(=O)C(C)Oc1cccc2c(=O)n(CC(=O)NCCc3ccccc3)ccc12 (stereo not drawn)	x	x	0.9	x	x	x
O=C(Nc1nnc(C2CC2)s1)c1n[nH]c(=O)c2ccccc12	x	x	-1.8	x	x	x
CCOC(=O)C(C)Oc1cccc2c(=O)n(CC(=O)NCc3ccc(F)cc3)ccc12 (stereo not drawn)	x	x	106.2*	x	x	x
CCOC(=O)C1(C)C=C(Nc2ccc(NC(C)=O)cc2)C(=O)N1c1ccc(NC(C)=O)cc1 (stereo not drawn)	x	x	0.6	x	x	x
Cc1[nH][nH]c(=O)c1C(c1c(C)[nH][nH]c1=O)c1cn(Cc2ccc(F)cc2)c2ccccc12	52.6*	0.1	22.7	0.4	-35.4	20.3*
SMILES	HMGR II inh	Yeast life ext	b-catenin transl	RAM inhibit	Yeast growth inh	MT stabilizer
Cc1nnc(SCC(=O)NCCc2ccccc2)s1	-0.2	x	-0.4	-0.4	x	2.8
CCOc1ccc(NC(=O)CNC(=O)c2ccc(OC)c(OC)c2)cc1	1.4	2.7	-5.2	8.8*	-27.2	3.5
Cc1cc(F)ccc1NCc1ccc([N+](=O)[O-])cc1	2.1	x	0.8	-1.0	x	3.1
O=C(c1cccnc1)N1c2ccccc2Sc2ccccc21	11.8*	x	0.0	-0.1	x	2.1
N#Cc1ccccc1Sc1ccccc1C(=O)OCc1nnc(-c2ccccc2)o1	-4.1	-15.0	-5.0	10.5*	-56.6	5.0
Cc1noc(C)c1CSc1nc2ccccc2c(=O)n1-c1ccccc1	-7.4	2.5	28.8	4.3	-21.4	42.4*
CC(=O)Nc1ccc(S(=O)(=O)N(c2cccnc2)S(=O)(=O)c2ccc(NC(C)=O)cc2)cc1	-3.4	x	2.4	10.0*	-10.8	2.3
O=C(CCn1cccc1)NCc1ccccc1	-5.9	-14.3	-3.1	2.1	15.3	3.1
COc1ccc(C(=O)NCCc2nnc3ccc(SCC(=O)Nc4cc(C)on4)nn23)cc1	-0.5	x	3.0	1.4	x	2.1
O=C(N[C@@H](Cc1ccccc1)C(=O)OCc1ccccc1)c1nc[nH]c1C(=O)NCc1ccccc1	0.2	x	-4.5	9.2*	x	1.7
COc1cc(/C=C2/C(=O)ON=C2c2ccccc2)ccc1O	-2.5	12.5	-0.8	0.4	86.3*	1.4
COc1cc(/C=C/C(=O)OCC(=O)NC2CC2)cc(S(=O)(=O)N2CCc3ccccc32)c1OC	-2.7	x	-0.4	0.4	x	2.0
CCCCCCCCCCCCCCCCn1cc[n+](C)c1	-5.9	x	17.5	-1.5	x	71.8*
COc1ccc(NC(=O)CSc2nnc(-c3ccccc3)n2Cc2ccco2)c(OC)c1	-0.4	-9.3	-1.6	0.3	-62.4	6.3
CNC(=O)COC(=O)c1cc(=O)[nH]c2ccccc12	1.5	53.9*	-0.6	-0.1	7.9	1.9
Cc1ccc(S(=O)(=O)N2CCCCC2)cc1NC(=O)COC(=O)c1ccccc1F	-4.7	x	1.6	1.7	x	3.7
CCN(CC)S(=O)(=O)c1ccc2c(c1)C(=NO)c1cc(S(=O)(=O)N(CC)CC)ccc1-2	4.8	x	0.0	10.3*	-46.2	3.2
Cc1cccc(C(=O)O/N=C/c2c(N3CCOCC3)n(C)c3ccccc23)c1	-3.5	-20.2	1.7	2.9	52.6*	1.5
COc1ccc([C@H]2[C@H](C(=O)C(C)(C)C)N3N=Cc4ccccc4C3C23C(=O)OC(C)(C)OC3=O)cc1 (stereo partly drawn)	-2.8	36.2*	-0.1	2.5	7.1	0.6
CC(=O)Nc1ccc(S(=O)(=O)Nc2cccc(-c3nc4ccccc4o3)c2)cc1	-8.3	-5.9	7.5	0.6	-4.9	6.6
CCn1c(O)c(N=NC(=S)NCC2CCCO2)c2ccccc21 (stereo not drawn)	-0.2	x	2.4	3.5	x	3.3
CCCCC(=O)NC1(C(F)(F)F)NC(=O)N(Cc2ccccc2)C1=O (stereo not drawn)	-0.5	x	-3.4	-0.7	x	5.2
Clc1cccc(Cl)c1CSc1nnc2ccccn12	-3.8	-2.5	-0.5	0.2	21.4	5.1
CCN(CC)c1ccc2c(c1)OC(N)=C(C#N)C2c1cccnc1 (stereo not drawn)	-5.0	-8.7	65.4*	1.6	-54.8	20.3*
